Test results from ChEMBL document CHEMBL1131050, “Benzoxazole derivatives as novel 5-HT3 receptor partial agonists in the gut” (J Med Chem, 1998).

Assays:
[1] = target: T1, Serotonin 3 (5-HT3) receptor (Rattus norvegicus, UniProt P35563+Q9JJ16); assay: Binding affinity for 5-hydroxytryptamine 3 receptor in rat cerebral cortex, determined by displacement of [3H]GR-65630; format: tissue-based
T1 sequence (P35563 whole entry): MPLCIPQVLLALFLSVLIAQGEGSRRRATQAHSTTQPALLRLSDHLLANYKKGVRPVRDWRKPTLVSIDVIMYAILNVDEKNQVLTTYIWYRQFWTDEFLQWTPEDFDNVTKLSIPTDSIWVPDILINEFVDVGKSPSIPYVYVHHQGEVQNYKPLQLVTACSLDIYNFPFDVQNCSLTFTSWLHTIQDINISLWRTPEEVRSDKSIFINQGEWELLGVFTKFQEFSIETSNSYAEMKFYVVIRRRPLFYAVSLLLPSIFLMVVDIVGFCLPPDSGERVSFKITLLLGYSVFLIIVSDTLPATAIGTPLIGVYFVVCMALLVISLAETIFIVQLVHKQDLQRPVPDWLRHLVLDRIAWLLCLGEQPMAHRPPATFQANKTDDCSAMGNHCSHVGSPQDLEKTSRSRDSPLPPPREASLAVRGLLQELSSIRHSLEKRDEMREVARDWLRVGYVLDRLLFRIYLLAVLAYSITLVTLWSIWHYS
T1 sequence (Q9JJ16 whole entry): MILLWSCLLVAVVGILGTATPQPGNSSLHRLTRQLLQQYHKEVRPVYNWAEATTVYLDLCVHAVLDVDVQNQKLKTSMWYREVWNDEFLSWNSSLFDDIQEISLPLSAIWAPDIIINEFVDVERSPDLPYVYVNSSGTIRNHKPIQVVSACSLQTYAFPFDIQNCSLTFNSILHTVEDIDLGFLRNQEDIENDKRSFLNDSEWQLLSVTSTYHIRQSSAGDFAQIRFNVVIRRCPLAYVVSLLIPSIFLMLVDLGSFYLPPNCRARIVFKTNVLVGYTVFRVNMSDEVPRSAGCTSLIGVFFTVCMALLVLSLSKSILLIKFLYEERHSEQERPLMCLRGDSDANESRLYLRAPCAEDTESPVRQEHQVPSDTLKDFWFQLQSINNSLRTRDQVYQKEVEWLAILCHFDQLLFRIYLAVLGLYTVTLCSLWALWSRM
Outline: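 Membranes from cortex of male Wistar rats (250–300 g); 0.04 mg membrane incubated with 0.2 nM […], 60 min, 22 °C; filtration, three washes, filter counting. Nonspecific binding defined with 1 mM ICS205-930. Six replicates per dose; displacement curves fitted by nonlinear regression to give IC50, converted to Ki by Cheng–Prusoff.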

[2] = tested on: 5-HT3 receptor (Cavia porcellus); assay: Potency of partial agonist action given by concentration producing 50% of individual maximal contraction of isolated guinea pig ileum
[3] = tested on: 5-HT3 receptor (Cavia porcellus); assay: Maximal partial agonist activity at 5-hydroxytryptamine 3 receptor of isolated guinea pig ileum as ratio to 5-HT response
[4] = target: T1, Serotonin 3 (5-HT3) receptor; assay: Binding affinity for 5-hydroxytryptamine 3 receptor was determined by measuring displacement of [3H]GR-65630 from rat brain cortices
Mus musculus [5] = assay: Transition time (time required to evacuate the glass bead) in the distal colon in mice at dose 30 mg/kg; format: functional
Outline: (§1)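 Male mice fasted 4 h. Compound given sc 20 min before a 3 mm glass bead was inserted 3 cm into the distal colon; time to expel the bead was recorded. 8 animals per group, mean ± SEM. Compared with control by ANOVA followed by Steel's multiple range test, p < 0.05.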

[6] = target: GABA-A receptor; anion channel (Homo sapiens) (UniProt P14867+P47870+P18507+P28472+P48169+Q99928+Q9UN88+P34903+O00591+O14764+Q8N1C3+P18505+P78334+P47869+P31644+Q16445); assay: Inhibition of [3H]flunitrazepam binding to GABA-A central benzodiazepine receptor at 10e-5 M; format: protein-complex assay
[7] = target: T2, 5-hydroxytryptamine receptor 1A (Mus musculus) (UniProt Q64264); assay: Inhibitory activity against 5-hydroxytryptamine 1A receptor using [3H]8-OH-DPAT as radioligand at 10e-5 M concentration
T2 sequence (whole entry): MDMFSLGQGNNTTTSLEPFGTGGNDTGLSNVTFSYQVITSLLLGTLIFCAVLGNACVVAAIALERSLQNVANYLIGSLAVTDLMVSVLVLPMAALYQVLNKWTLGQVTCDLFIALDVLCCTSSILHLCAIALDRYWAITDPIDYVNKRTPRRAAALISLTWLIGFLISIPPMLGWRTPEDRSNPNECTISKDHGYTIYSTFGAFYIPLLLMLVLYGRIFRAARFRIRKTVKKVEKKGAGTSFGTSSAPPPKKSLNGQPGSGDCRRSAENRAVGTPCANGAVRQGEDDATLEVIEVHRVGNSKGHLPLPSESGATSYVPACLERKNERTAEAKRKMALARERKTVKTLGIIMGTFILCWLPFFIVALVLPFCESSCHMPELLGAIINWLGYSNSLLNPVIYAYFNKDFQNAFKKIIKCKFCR

[8] = tested on: Alpha-2 adrenergic receptor (Rattus norvegicus); assay: Inhibitory activity against Alpha-2 adrenergic receptor using [3H]rauwolscine as radioligand at 10e-5 M concentration
[9] = target: Beta-2 adrenergic receptor (Canis lupus familiaris) (UniProt P54833); assay: Inhibitory activity against non-selective beta adrenergic receptor using [3H]DHA as radioligand at 10e-5 M concentration
Chain of Beta-2 adrenergic receptor (Canis lupus familiaris) (P54833 whole entry, looked up): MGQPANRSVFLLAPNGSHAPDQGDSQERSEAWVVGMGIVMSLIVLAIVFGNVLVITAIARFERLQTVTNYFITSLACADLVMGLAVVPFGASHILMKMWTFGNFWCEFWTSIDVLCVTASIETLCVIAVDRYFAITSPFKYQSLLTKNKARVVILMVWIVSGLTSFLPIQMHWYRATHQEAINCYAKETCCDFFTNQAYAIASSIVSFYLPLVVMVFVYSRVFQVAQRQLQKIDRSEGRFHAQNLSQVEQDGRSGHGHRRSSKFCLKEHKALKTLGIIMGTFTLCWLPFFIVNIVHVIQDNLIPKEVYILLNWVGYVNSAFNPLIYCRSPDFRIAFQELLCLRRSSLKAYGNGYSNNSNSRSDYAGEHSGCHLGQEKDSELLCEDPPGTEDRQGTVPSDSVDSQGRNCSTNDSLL

[10] = target: D(1A) dopamine receptor (Mus musculus) (UniProt Q61616); assay: Inhibitory activity against Dopamine receptor D1 using [3H]SCH-23390 as radioligand at 10e-5 M concentration at 10e-5 M concentration
Chain of D(1A) dopamine receptor (Mus musculus) (Q61616 whole entry): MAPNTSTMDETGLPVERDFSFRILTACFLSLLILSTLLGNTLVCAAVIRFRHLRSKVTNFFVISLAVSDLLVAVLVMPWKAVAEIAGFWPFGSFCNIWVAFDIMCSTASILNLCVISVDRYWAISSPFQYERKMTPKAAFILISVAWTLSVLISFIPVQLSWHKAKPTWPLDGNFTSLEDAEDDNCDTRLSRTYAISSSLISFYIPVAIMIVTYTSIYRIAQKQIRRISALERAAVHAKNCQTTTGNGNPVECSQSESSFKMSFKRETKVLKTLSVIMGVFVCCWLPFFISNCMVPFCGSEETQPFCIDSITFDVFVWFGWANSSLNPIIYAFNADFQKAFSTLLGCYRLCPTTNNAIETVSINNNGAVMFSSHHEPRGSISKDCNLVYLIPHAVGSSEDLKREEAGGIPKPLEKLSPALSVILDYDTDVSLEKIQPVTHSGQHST

Mus musculus [11] = assay: Transition time (time required to evacuate the glass bead) in the distal colon in mice at dose 3 mg/kg; format: functional; outline: as §1
Mus musculus [12] = assay: Inhibitory activity against 5-HT evoked diarrhea in mice, sc; format: functional; details: read-out: ID50 (the source's name)
[13] = target: 5-hydroxytryptamine receptor 2A (Bos taurus) (UniProt Q75Z89); assay: Inhibitory activity against 5-hydroxytryptamine 2 receptor using [3H]-ketanserin as radioligand at 10e-5 M concentration
Chain of 5-hydroxytryptamine receptor 2A (Bos taurus) (Q75Z89 whole entry): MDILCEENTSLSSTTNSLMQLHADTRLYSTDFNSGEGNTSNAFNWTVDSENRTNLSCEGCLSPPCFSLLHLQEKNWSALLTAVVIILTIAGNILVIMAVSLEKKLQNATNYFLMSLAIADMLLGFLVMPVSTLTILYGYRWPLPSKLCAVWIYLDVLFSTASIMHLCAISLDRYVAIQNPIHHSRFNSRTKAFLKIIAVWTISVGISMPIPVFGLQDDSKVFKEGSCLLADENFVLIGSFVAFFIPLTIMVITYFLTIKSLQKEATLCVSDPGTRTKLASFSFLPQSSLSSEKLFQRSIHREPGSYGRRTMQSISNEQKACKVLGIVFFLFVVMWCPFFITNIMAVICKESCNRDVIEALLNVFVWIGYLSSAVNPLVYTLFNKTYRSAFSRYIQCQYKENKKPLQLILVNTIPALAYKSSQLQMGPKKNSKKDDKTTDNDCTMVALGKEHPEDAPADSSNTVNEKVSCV

[14] = target: D(2) dopamine receptor (Homo sapiens) (UniProt P14416); assay: Inhibitory activity against Dopamine receptor D2 using [3H]-spiperone as radioligand at 10e-5 M concentration
Chain of D(2) dopamine receptor (Homo sapiens) (P14416 whole entry): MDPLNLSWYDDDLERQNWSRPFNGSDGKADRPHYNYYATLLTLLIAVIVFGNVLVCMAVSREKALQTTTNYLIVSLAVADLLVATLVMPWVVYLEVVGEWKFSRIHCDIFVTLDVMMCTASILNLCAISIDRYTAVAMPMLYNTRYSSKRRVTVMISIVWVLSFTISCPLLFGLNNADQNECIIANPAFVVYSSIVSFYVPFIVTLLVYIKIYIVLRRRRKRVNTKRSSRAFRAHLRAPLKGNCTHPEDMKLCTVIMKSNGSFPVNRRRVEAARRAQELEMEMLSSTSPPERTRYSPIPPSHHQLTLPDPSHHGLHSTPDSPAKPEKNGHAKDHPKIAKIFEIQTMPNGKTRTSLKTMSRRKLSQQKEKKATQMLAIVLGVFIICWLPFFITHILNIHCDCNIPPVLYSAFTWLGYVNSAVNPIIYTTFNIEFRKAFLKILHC

[15] = tested on: Alpha-1 adrenergic receptor (Rattus norvegicus); assay: Inhibitory activity against Alpha-1 adrenergic receptor using [3H]prazosin as radioligand at 10e-5 M concentration
Rattus norvegicus = species: Rattus norvegicus; assay: Inhibitory dose against 5-HT-Evoked Bezold-Jarisch (B-J) reflex in rats; format: functional; details: read-out: ID50 (the source's name)
Mus musculus [16] = assay: Transition time (time required to evacuate the glass bead) in the distal colon in mice at dose 0.3 mg/kg; format: functional; outline: as §1
[17] = target: T3, 5-hydroxytryptamine receptor 1F (Rattus norvegicus) (UniProt P30940); assay: Inhibitory activity against 5-hydroxytryptamine 1 receptor using [3H]5-HT as radioligand at 10e-5 M concentration
T3 sequence (whole entry): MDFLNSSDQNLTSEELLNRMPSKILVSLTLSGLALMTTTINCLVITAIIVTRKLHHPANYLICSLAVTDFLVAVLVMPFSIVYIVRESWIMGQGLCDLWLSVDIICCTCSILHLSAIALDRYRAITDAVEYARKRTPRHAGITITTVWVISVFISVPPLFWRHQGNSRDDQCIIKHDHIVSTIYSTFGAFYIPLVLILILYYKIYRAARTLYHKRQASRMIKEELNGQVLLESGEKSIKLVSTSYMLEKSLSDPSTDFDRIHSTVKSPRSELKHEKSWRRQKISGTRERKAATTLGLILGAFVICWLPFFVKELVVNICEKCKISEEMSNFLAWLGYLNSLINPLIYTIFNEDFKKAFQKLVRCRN

Mus musculus [18] = assay: Transition time (time required to evacuate the glass bead) in the distal colon in mice at dose 1 mg/kg; format: functional; outline: as §1

Structure (SMILES): CN1CCN(c2nc3cc(C(F)(F)F)ccc3o2)CC1
- inhibition at 10^-7 M [1]: 22%
- pD2 [2]: < 5

Structure (SMILES): Cc1c(Cl)cc2nc(N3CCN(C)CC3)oc2c1C
- inhibition at 10^-7 M [1]: 101%
- pD2 [2]: 6.67
- IA [3]: 0.14

Structure (SMILES): CN1CCN(c2nc3cc(Cl)ccc3o2)CC1
- inhibition at 10^-7 M [1]: 94%
- pD2 [2]: 6.07
- IA [3]: 0.5

Structure (SMILES): c1ccc2oc(N3CCCCC3)nc2c1
- pD2 [2]: < 5

Structure (SMILES): Cc1c(Cl)cc2nc(N3CCN(C)CC3)oc2c1Cl
- inhibition at 10^-7 M [1]: 96%
- pD2 [2]: 6.64
- IA [3]: 0.1

Structure (SMILES): CN1CCN(c2nc3cc(F)ccc3o2)CC1
- inhibition at 10^-7 M [1]: 91%
- pD2 [2]: 5.57
- IA [3]: 0.64

Structure (SMILES): Cc1cc2oc(N3CCN(C)CC3)nc2cc1Cl
- inhibition at 10^-7 M [1]: 95%
- pD2 [2]: 6.28
- IA [3]: 0.28

Structure (SMILES): Cc1cc(Cl)cc2nc(N3CCCN(C)CC3)oc12
- Ki [4]: 1.1 nM
- Time (Mus musculus [5]): 328.8 s
- inhibition [6]: 12%
- inhibition [7]: -3%
- inhibition [8]: 33%
- inhibition [9]: 24%
- inhibition at 10^-7 M [1]: 98%
- inhibition [10]: 18%
- Time (Mus musculus [11]): 357.2 s
- ED50 (Mus musculus [12]): 0.3 mg/kg
- inhibition [13]: 23%
- pD2 [2]: 7.76
- IA [3]: 0.12
- inhibition [14]: 5%
- inhibition [15]: 22%
- ED50 (Rattus norvegicus): 0.0876 mg/kg
- Time (Mus musculus [16]): 262.6 s
- inhibition [17]: 14%

Structure (SMILES): Cc1cc2nc(N3CCN(C)CC3)oc2cc1C
- inhibition at 10^-7 M [1]: 32%
- pD2 [2]: 6.16
- IA [3]: 0.66

Structure (SMILES): CN1C2CCCC1CC(NC(=O)c1nn(C)c3ccccc13)C2 (stereo not given) [GRANISETRON]
- Time (Mus musculus [11]): 827 s
- Time (Mus musculus [18]): 614 s
- Time (Mus musculus [16]): 373 s

Structure (SMILES): c1ccc2oc(C3CCNCC3)nc2c1
- inhibition at 10^-7 M [1]: 39%
- pD2 [2]: 5.59
- IA [3]: 0.31

Structure (SMILES): Cc1cc(Cl)cc2nc(N3CCN(C)CC3)oc12
- inhibition at 10^-7 M [1]: 85%
- pD2 [2]: 6.7
- IA [3]: 0.24

Structure (SMILES): CN1CCN(c2nc3ccccc3o2)CC1
- inhibition at 10^-7 M [1]: 55%
- pD2 [2]: 5.01
- IA [3]: 0.62

Structure (SMILES): CN1CCCN(c2nc3cc(Cl)ccc3o2)CC1
- inhibition at 10^-7 M [1]: 87%
- pD2 [2]: 7
- IA [3]: 0.31

Structure (SMILES): CN1CCN(c2nc3cc(Cl)cc(Cl)c3o2)CC1
- inhibition at 10^-7 M [1]: 62%
- pD2 [2]: 6.51
- IA [3]: 0.14

Structure (SMILES): Cc1cc(C)c2oc(N3CCN(C)CC3)nc2c1
- inhibition at 10^-7 M [1]: 94%
- pD2 [2]: 6.32
- IA [3]: 0.62

Structure (SMILES): CN1CCN(c2nc3cc(Br)ccc3o2)CC1
- inhibition at 10^-7 M [1]: 92%
- pD2 [2]: 6.21
- IA [3]: 0.48

Structure (SMILES): Cc1ccc2nc(N3CCN(C)CC3)oc2c1
- inhibition at 10^-7 M [1]: 74%
- pD2 [2]: 5.15
- IA [3]: 0.85

Structure (SMILES): Cc1ccc2oc(N3CCN(C)CC3)nc2c1
- inhibition at 10^-7 M [1]: 83%
- pD2 [2]: 6
- IA [3]: 0.72

Structure (SMILES): c1ccc2oc(N3CCNCC3)nc2c1
- inhibition at 10^-7 M [1]: 83%

Structure (SMILES): Cc1cccc2nc(N3CCN(C)CC3)oc12
- inhibition at 10^-7 M [1]: 77%
- pD2 [2]: 5.46
- IA [3]: 0.58

Structure (SMILES): CCc1ccc2oc(N3CCN(C)CC3)nc2c1
- inhibition at 10^-7 M [1]: 11%
- pD2 [2]: < 5

Structure (SMILES): CN1CCCN(c2nc3ccccc3o2)CC1
- inhibition at 10^-7 M [1]: 86%
- pD2 [2]: 6.03
- IA [3]: 0.54

Structure (SMILES): Cc1cccc2oc(N3CCN(C)CC3)nc12
- inhibition at 10^-7 M [1]: 25%
- pD2 [2]: < 5
